Source: ChEMBL document CHEMBL5724801, “EUbOPEN Chemogenomics Library - Multiplex” (2024)
Several values for one entry are separate records, joined by “and”; a condition that tells them apart may be missing. Equal entries are not always repeated.

Tested on: HEK-293T
Test: Multiplex assay against HEK293T
Assay type: toxicity, cell-based
Conditions: human
In short: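 Live cells were stained at seeding with Hoechst33342, BioTracker Green Microtubule Cytoskeleton Dye, MitoTracker Red and Annexin V Alexa Fluor 680, then imaged on a CQ1 microscope at 37°C and 5% CO2 after compound addition. CellPathfinder machine-learning gating split cells into Hoechst high-intensity objects or normal cells. Normal cells were split into healthy, pyknosed or fragmented nuclei, and pyknosed cells into mitotic or apoptotic. Tubulin, mitochondrial-mass and membrane-permeability phenotypes are per cents of healthy-nucleus cells.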

[1] = 12 h, 1 µM, compound concentration 1 uM
[2] = 12 h, 10 µM, compound concentration 10 uM
[3] = 24 h, 1 µM, compound concentration 1 uM
[4] = 24 h, 10 µM, compound concentration 10 uM
[5] = 48 h, 1 µM, compound concentration 1 uM
[6] = 48 h, 10 µM, compound concentration 10 uM

Compound: Cl.NCCc1ccc(O)c(O)c1 [DOPAMINE HYDROCHLORIDE]
- Population Apoptotic (%) [1]: 31% and 54%
- Population Fragmented Nuclei (%) [1]: 6% and 7%
- Population Healthy Nuclei (%) [1]: 77% and 78%
- Population Hoechst High Intensity Objects (%) [1]: 10% and 6%
- Population Membrane Permeable-Phenotype (%) [1]: 0%
- Population Mitochondria Different-Phenotype (%) [1]: 54% and 58%
- Population Mitotic Cells (%) [1]: 68% and 46%
- Population Normal (%) [1]: 89% and 93%
- Population Pyknosed Nuclei (%) [1]: 16% and 14%
- Population Tubulin-Different-Phenotype (%) [1]: 36% and 18%
- Total Cell Count [1]: 324 and 372
- Population Apoptotic (%) [2]: 46% and 37%
- Population Fragmented Nuclei (%) [2]: 5%
- Population Healthy Nuclei (%) [2]: 77% and 83%
- Population Hoechst High Intensity Objects (%) [2]: 6% and 5%
- Population Membrane Permeable-Phenotype (%) [2]: 0%
- Population Mitochondria Different-Phenotype (%) [2]: 57% and 51%
- Population Mitotic Cells (%) [2]: 53% and 62%
- Population Normal (%) [2]: 93% and 94%
- Population Pyknosed Nuclei (%) [2]: 17% and 11%
- Population Tubulin-Different-Phenotype (%) [2]: 43% and 23%
- Total Cell Count [2]: 344 and 413
- Population Apoptotic (%) [3]: 44% and 20%
- Population Fragmented Nuclei (%) [3]: 9% and 8%
- Population Healthy Nuclei (%) [3]: 76% and 85%
- Population Hoechst High Intensity Objects (%) [3]: 4% and 5%
- Population Membrane Permeable-Phenotype (%) [3]: 1% and 0%
- Population Mitochondria Different-Phenotype (%) [3]: 40% and 46%
- Population Mitotic Cells (%) [3]: 55% and 79%
- Population Normal (%) [3]: 95% and 94%
- Population Pyknosed Nuclei (%) [3]: 13% and 5%
- Population Tubulin-Different-Phenotype (%) [3]: 19% and 11%
- Total Cell Count [3]: 451 and 478
- Population Apoptotic (%) [4]: 39% and 38%
- Population Fragmented Nuclei (%) [4]: 7% and 9%
- Population Healthy Nuclei (%) [4]: 79% and 83%
- Population Hoechst High Intensity Objects (%) [4]: 5%
- Population Membrane Permeable-Phenotype (%) [4]: 0%
- Population Mitochondria Different-Phenotype (%) [4]: 36% and 40%
- Population Mitotic Cells (%) [4]: 60% and 61%
- Population Normal (%) [4]: 94%
- Population Pyknosed Nuclei (%) [4]: 12% and 7%
- Population Tubulin-Different-Phenotype (%) [4]: 23% and 15%
- Total Cell Count [4]: 393 and 533
- Population Apoptotic (%) [5]: 19% and 23%
- Population Fragmented Nuclei (%) [5]: 14% and 10%
- Population Healthy Nuclei (%) [5]: 78% and 81%
- Population Hoechst High Intensity Objects (%) [5]: 4%
- Population Membrane Permeable-Phenotype (%) [5]: 1% and 0%
- Population Mitochondria Different-Phenotype (%) [5]: 23% and 20%
- Population Mitotic Cells (%) [5]: 80% and 76%
- Population Normal (%) [5]: 95%
- Population Pyknosed Nuclei (%) [5]: 7%
- Population Tubulin-Different-Phenotype (%) [5]: 14% and 7%
- Total Cell Count [5]: 785 and 638
- Population Apoptotic (%) [6]: 30% and 17%
- Population Fragmented Nuclei (%) [6]: 14% and 12%
- Population Healthy Nuclei (%) [6]: 79% and 83%
- Population Hoechst High Intensity Objects (%) [6]: 3% and 1%
- Population Membrane Permeable-Phenotype (%) [6]: 0%
- Population Mitochondria Different-Phenotype (%) [6]: 24% and 17%
- Population Mitotic Cells (%) [6]: 70% and 82%
- Population Normal (%) [6]: 96% and 98%
- Population Pyknosed Nuclei (%) [6]: 6% and 4%
- Population Tubulin-Different-Phenotype (%) [6]: 13% and 7%
- Total Cell Count [6]: 660 and 859

Compound: CNC[C@H](O)c1ccc(O)c(O)c1 [EPINEPHRINE]
- Population Apoptotic (%) [1]: 20% and 56%
- Population Fragmented Nuclei (%) [1]: 6%
- Population Healthy Nuclei (%) [1]: 81%
- Population Hoechst High Intensity Objects (%) [1]: 7% and 6%
- Population Membrane Permeable-Phenotype (%) [1]: 0%
- Population Mitochondria Different-Phenotype (%) [1]: 31% and 65%
- Population Mitotic Cells (%) [1]: 80% and 43%
- Population Normal (%) [1]: 92% and 93%
- Population Pyknosed Nuclei (%) [1]: 11%
- Population Tubulin-Different-Phenotype (%) [1]: 26% and 27%
- Population Apoptotic (%) [2]: 55% and 56%
- Population Fragmented Nuclei (%) [2]: 12% and 11%
- Population Healthy Nuclei (%) [2]: 75% and 61%
- Population Membrane Permeable-Phenotype (%) [2]: 1% and 0%
- Population Mitochondria Different-Phenotype (%) [2]: 65% and 62%
- Population Mitotic Cells (%) [2]: 44% and 43%
- Population Normal (%) [2]: 90% and 59%
- Population Pyknosed Nuclei (%) [2]: 11% and 26%
- Population Tubulin-Different-Phenotype (%) [2]: 39% and 25%
- Population Apoptotic (%) [3]: 19% and 36%
- Population Fragmented Nuclei (%) [3]: 9%
- Population Healthy Nuclei (%) [3]: 80%
- Population Hoechst High Intensity Objects (%) [3]: 5% and 7%
- Population Membrane Permeable-Phenotype (%) [3]: 0% and 1%
- Population Mitochondria Different-Phenotype (%) [3]: 25% and 41%
- Population Mitotic Cells (%) [3]: 80% and 63%
- Population Normal (%) [3]: 94% and 92%
- Population Pyknosed Nuclei (%) [3]: 9% and 10%
- Population Tubulin-Different-Phenotype (%) [3]: 21% and 18%
- Population Apoptotic (%) [4]: 50% and 80%
- Population Fragmented Nuclei (%) [4]: 13% and 11%
- Population Healthy Nuclei (%) [4]: 75% and 71%
- Population Membrane Permeable-Phenotype (%) [4]: 0%
- Population Mitochondria Different-Phenotype (%) [4]: 50% and 43%
- Population Mitotic Cells (%) [4]: 50% and 19%
- Population Normal (%) [4]: 91% and 60%
- Population Pyknosed Nuclei (%) [4]: 11% and 17%
- Population Tubulin-Different-Phenotype (%) [4]: 36% and 25%
- Population Apoptotic (%) [5]: 16% and 35%
- Population Fragmented Nuclei (%) [5]: 11% and 12%
- Population Healthy Nuclei (%) [5]: 81% and 78%
- Population Hoechst High Intensity Objects (%) [5]: 3%
- Population Membrane Permeable-Phenotype (%) [5]: 1%
- Population Mitochondria Different-Phenotype (%) [5]: 13% and 24%
- Population Mitotic Cells (%) [5]: 83% and 64%
- Population Normal (%) [5]: 96%
- Population Pyknosed Nuclei (%) [5]: 7% and 8%
- Population Tubulin-Different-Phenotype (%) [5]: 9% and 15%
- Population Apoptotic (%) [6]: 33% and 69%
- Population Fragmented Nuclei (%) [6]: 21% and 17%
- Population Healthy Nuclei (%) [6]: 72% and 67%
- Population Membrane Permeable-Phenotype (%) [6]: 0%
- Population Mitochondria Different-Phenotype (%) [6]: 25% and 34%
- Population Mitotic Cells (%) [6]: 66% and 30%
- Population Normal (%) [6]: 96% and 78%
- Population Pyknosed Nuclei (%) [6]: 5% and 14%
- Population Tubulin-Different-Phenotype (%) [6]: 11% and 13%

Compound: CN[C@@H](C)C(=O)N[C@H](C(=O)N1CCC[C@H]1C(=O)Nc1snnc1-c1ccccc1)C1CCCCC1 [GDC-0152]
- Population Apoptotic (%) [1]: 31% and 60%
- Population Fragmented Nuclei (%) [1]: 5%
- Population Healthy Nuclei (%) [1]: 78% and 79%
- Population Hoechst High Intensity Objects (%) [1]: 5% and 7%
- Population Membrane Permeable-Phenotype (%) [1]: 0%
- Population Mitochondria Different-Phenotype (%) [1]: 41% and 62%
- Population Mitotic Cells (%) [1]: 68% and 39%
- Population Normal (%) [1]: 94% and 92%
- Population Pyknosed Nuclei (%) [1]: 15% and 14%
- Population Tubulin-Different-Phenotype (%) [1]: 35% and 26%
- Total Cell Count [1]: 444 and 314
- Population Apoptotic (%) [2]: 50% and 72%
- Population Fragmented Nuclei (%) [2]: 6% and 7%
- Population Healthy Nuclei (%) [2]: 73%
- Population Hoechst High Intensity Objects (%) [2]: 13% and 20%
- Population Membrane Permeable-Phenotype (%) [2]: 0%
- Population Mitochondria Different-Phenotype (%) [2]: 78% and 89%
- Population Mitotic Cells (%) [2]: 49% and 28%
- Population Normal (%) [2]: 86% and 80%
- Population Pyknosed Nuclei (%) [2]: 20% and 18%
- Population Tubulin-Different-Phenotype (%) [2]: 78% and 72%
- Total Cell Count [2]: 362 and 330
- Population Apoptotic (%) [3]: 30% and 38%
- Population Fragmented Nuclei (%) [3]: 8% and 5%
- Population Healthy Nuclei (%) [3]: 80% and 82%
- Population Hoechst High Intensity Objects (%) [3]: 4% and 6%
- Population Membrane Permeable-Phenotype (%) [3]: 1% and 0%
- Population Mitochondria Different-Phenotype (%) [3]: 28% and 53%
- Population Mitotic Cells (%) [3]: 69% and 61%
- Population Normal (%) [3]: 95% and 93%
- Population Pyknosed Nuclei (%) [3]: 10% and 12%
- Population Tubulin-Different-Phenotype (%) [3]: 23% and 22%
- Total Cell Count [3]: 601 and 387
- Population Apoptotic (%) [4]: 45% and 60%
- Population Fragmented Nuclei (%) [4]: 10% and 12%
- Population Healthy Nuclei (%) [4]: 71% and 68%
- Population Hoechst High Intensity Objects (%) [4]: 7% and 21%
- Population Membrane Permeable-Phenotype (%) [4]: 0%
- Population Mitochondria Different-Phenotype (%) [4]: 74% and 80%
- Population Mitotic Cells (%) [4]: 54% and 40%
- Population Normal (%) [4]: 92% and 78%
- Population Pyknosed Nuclei (%) [4]: 17% and 19%
- Population Tubulin-Different-Phenotype (%) [4]: 69% and 58%
- Total Cell Count [4]: 454 and 400
- Population Apoptotic (%) [5]: 31% and 40%
- Population Fragmented Nuclei (%) [5]: 12% and 10%
- Population Healthy Nuclei (%) [5]: 78% and 82%
- Population Hoechst High Intensity Objects (%) [5]: 4% and 3%
- Population Membrane Permeable-Phenotype (%) [5]: 1%
- Population Mitochondria Different-Phenotype (%) [5]: 22% and 29%
- Population Mitotic Cells (%) [5]: 68% and 60%
- Population Normal (%) [5]: 95% and 96%
- Population Pyknosed Nuclei (%) [5]: 9% and 6%
- Population Tubulin-Different-Phenotype (%) [5]: 16%
- Total Cell Count [5]: 928 and 603
- Population Apoptotic (%) [6]: 47% and 60%
- Population Fragmented Nuclei (%) [6]: 12%
- Population Healthy Nuclei (%) [6]: 73% and 70%
- Population Hoechst High Intensity Objects (%) [6]: 16% and 21%
- Population Membrane Permeable-Phenotype (%) [6]: 0%
- Population Mitochondria Different-Phenotype (%) [6]: 74% and 76%
- Population Mitotic Cells (%) [6]: 52% and 39%
- Population Normal (%) [6]: 83% and 78%
- Population Pyknosed Nuclei (%) [6]: 13% and 17%
- Population Tubulin-Different-Phenotype (%) [6]: 55% and 52%
- Total Cell Count [6]: 538 and 417
